# Bioassay records deposited in PubChem BioAssay by several laboratories.
# Only some compounds are listed: those with a hit (about 2.1% of all), similar ones and a draw of the others.
# RanGTP-Impb inh: inhibitors of RanGTP-importin-beta interaction, primary screen, biochemical, FRET, CFP-Ran, YFP-importin-beta, homogeneous; cell-free CFP-Ran/YFP-importin-beta FRET ratio; inhibition, % (test concentration not listed); 300,000 tested, 1.1% active; AID 2216;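 active means more than half of the replicate wells show a fall in the fluorescence ratio signal beyond about 16%, limit read from the data, passing the limit was not always enough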;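 further: 0% = DMSO wells and 100% = Ran loaded with GDP instead of GTP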
# FAS TE block: blocks the thioesterase domain of human fatty acid synthase; recombinant FAS-TE, OMFH fluorogenic substrate, fluorescence endpoint; inhibition, % at 15 µM; 360,000 tested, 0.67% active; AID 602261;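 active means compounds whose normalised, plate-corrected inhibition of enzyme fluorescence in the single-dose primary screen is 50% or more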;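 further: 0% = DMSO with enzyme and 100% = substrate without enzyme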
# m-calpain inh: inhibitors of pig calpain II | 220,000 tested, 0.37% active | purified calpain II, fluorogenic peptide substrate, 30 min | AID 1236 | inhibition, % at 16 µM;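 active means inhibition above about 50%, limit read from the data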
# Runt-SMMHC FRET: Runt domain-CBFb-SMMHC interaction inhibition; inhibition, % at 20 µM; Q01196+Q13951; Cerulean-Runt/Venus-CBFb-SMMHC FRET ratio 530/480, 1 h; AID 1434; 220,000 tested, 0.74% active;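 active means mean inhibition across duplicate retests at 20 µM reaching about 50%, limit read from the data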;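 further: 0% = DMSO wells and 100% = wells with excess untagged CBFb-SMMHC; inhibitors lower the FRET ratio by blocking Runt binding to CBFb-SMMHC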
# Runt-CBFb FRET: inhibitors of human RUNX1 Runt domain binding to CBFb; Q01196+Q13951; Cerulean-Runt/Venus-CBFb FRET ratio 530/480, 1 h; inhibition, % at 20 µM; 220,000 tested, 0.46% active;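 active means inhibition over about 50% at 20 µM in the single-dose screen, limit read from the data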;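 further: 0% = DMSO wells and 100% = excess unlabeled CBFb competitor control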
#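 Buffer or medium: Tris pH 7.5 buffer with BSA. Assay system: Cerulean-labeled Runt domain protein. Amount: each fluorescent fusion protein 100 nM. Read-out basis: loss of energy transfer signal. Incubation: 1 h compound exposure, room temperature. Probe or stimulus: Venus-CBFb binding partner, 100 nM. Detection: FRET, excitation 422 nm, emission at 530 and 480 nm.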
# YIC FRET counter: counter-screen: alters YIC FRET probe signal | Purified YIC probe, intramolecular FRET ratio YFP/CFP | IC50, µM | 1,000 tested, 40% active | shares compounds with RanGTP-Impb inh;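 active means fitted half-maximal inhibitory concentration no more than tenfold above the top dose tested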
# An asterisk follows results filed as active; i = inactive; ? = inconclusive; . = no result given.
SMILES,RanGTP-Impb inh,FAS TE block,m-calpain inh,Runt-SMMHC FRET,Runt-CBFb FRET,YIC FRET counter
CC(C)(C)n1cnc2cc(NCc3ccc(Br)cc3)ccc21,23*,-2,.,.,.,>50
Nc1ncnc2c1ncn2[C@@H]1O[C@H](CNCc2ccccc2OC2OC(CO)C(O)C(O)C2O)[C@@H](O)[C@H]1O (stereo partly specified),.,-12,.,.,.,.
O=C(O)[C@]1(S(=O)(=O)c2ccccc2)C[C@@H]2ON=C(c3cccc(Br)c3)[C@@H]2C1,1,-10,.,.,.,.
CCOC(=O)c1c(C)n(C)c2ccc(OC(=O)c3ccco3)cc12,0,8,-4,0,-2,.
CCOC(=O)CNC(=O)C1CCCN(c2ncccn2)C1 (stereo unspecified),21*,-7,-39,-1,0,>50
O=c1cc(CN2CCN(S(=O)(=O)c3ccc4c(c3)OCCO4)CC2)c2ccc(O)cc2o1,46*,6,i,102*,102*,6.9*
Cc1sc2nc[nH]c(=O)c2c1-c1ccc(Cl)cc1,2,2,.,.,.,.
Cc1cccn2c(=O)c3cc(C(=O)NCc4ccc(F)cc4)c(=N)n(CCCN4CCOCC4)c3nc12,.,1,.,.,.,.
COc1ccc(-c2nc(NC(=O)c3n[nH]c(=O)c4ccccc34)sc2C)cc1,22*,-9,-28,-33,-14,>50
CC(=O)c1ccc(-c2cccs2)s1,19*,3,i,143*,78*,29*
COc1ccccc1NC(=O)CN1CCN(CC(=O)Nc2ccc(C)c(F)c2)CC1,27*,4,.,.,.,>50
O=C(CCN1CCOCC1)NNC(=O)Nc1cccc([N+](=O)[O-])c1,1,-2,.,.,.,.
COC(=O)c1ccccc1-c1cn(C)c2ccccc2c1=O,-2,-5,.,.,.,.
CCN1C(=O)c2cccc3c(S(=O)(=O)N(C)C)ccc1c23,.,2,.,.,.,.
S=c1[nH]c2ccc3ccccc3c2[nH]1,17*,-8,-14,7,-15,>50
CS(=O)(=O)c1nsc2nc(=O)c(/C=C3\C=Nc4ccccc43)c(N)n12,25*,-3,-32,73*,29,20*
CCOC(=O)C1=C(N)Oc2ccc3ccccc3c2C1c1ccc(O)c(OC)c1 (stereo unspecified),29*,20,.,.,.,>50
CC(C)Sc1nc(N2CCOCC2)c2c(c1C#N)CC(C)(C)N(C)C2,27*,-5,-32,79*,36,39*
CCOc1ccc(NC(=O)CN2C(=O)COc3ccc(Cl)cc32)cc1,18*,4,-9,1,3,>50
COc1ccc([N+](=O)[O-])cc1NC(=O)CSc1ncccn1,20*,28,12,-1,2,>50
COc1ccc2c(c1)C(c1ccc(C)o1)=NNC(c1cccnc1)=N2,21*,-2,-25,4,0,>50
COc1cccc(-c2cc(C(=O)NC3CC3)c3ccccc3n2)c1,19*,1,.,.,.,>50
Cc1cc(NC(=O)c2sc3ccccc3c2O)no1,17*,-7,.,.,.,?
Cc1c(CCC(=O)O)c(=O)oc2c(C)c3occ(-c4ccc(Cl)cc4)c3cc12,6,17,.,.,.,.
COc1cc(C2C(C#N)=C(N)Oc3cc(C)n(CCc4ccccc4)c(=O)c32)cc2c1OCO2 (stereo unspecified),7,1,-6,0,0,.
SMILES,RanGTP-Impb inh,FAS TE block,m-calpain inh,Runt-SMMHC FRET,Runt-CBFb FRET,YIC FRET counter
O=C(Cc1cccs1)N(CC1CCCO1)C1(C(=O)NC2CCCC2)CCCCC1 (stereo unspecified),-2,2,28,-1,-2,.
Cc1ccccc1-c1nc(CS(=O)CC(=O)NCc2ccccn2)c(C)o1 (stereo unspecified),-2,-3,.,.,.,.
O=C(O)C1CCCCN1C(=O)c1ccc(S(=O)(=O)N2CCCC2)cc1 (stereo unspecified),.,-7,.,.,.,.
Cn1cnc(S(=O)(=O)N2CCN(c3ccc(Cl)cc3)CC2)c1,18*,-1,.,.,.,>50
CCN(/N=C/C=C/c1ccccc1)c1cc(=O)n(C)c(=O)[nH]1,27*,23,52*,1,1,>50
COc1ccc(S(=O)(=O)Nc2ccccc2C(=O)Nc2nc(-c3ccc(F)cc3)cs2)cc1OC,7,36,-76,-2,-6,.
COc1ccc(CN2CC(=O)N3[C@H]4c5cc(C)ccc5OC[C@@H]4[C@H](c4ccccc4)[C@]3(C)C2=O)cc1,.,41,.,.,.,.
CCN(CC)C(=O)Oc1ccc2c(c1)O/C(=C\c1ccco1)C2=O,18*,10,.,.,.,8.2*
COc1ccc(OC)c(NC(=O)COC(=O)CC2CCCCC2)c1,.,13,.,.,.,.
CCOC(=O)/C=C1\SCC(=O)N1CC(=O)c1ccc[nH]1,21*,-7,-92,-3,.,>50
CN1CCN(C2=C(Cl)C(=O)N(c3ccc(Cl)c(Cl)c3)C2=O)CC1,-4,16,2,23,12,.
O=C(NNS(=O)(=O)c1ccc([N+](=O)[O-])cc1)c1ccccc1,.,13,.,.,.,.
CC1=NC(Nc2nc(C)c3ccccc3n2)=NC(C)(C)C1,30*,-14,-10,5,1,>50
Cc1ccc(C(=O)NNC(=O)C2CCN(C(=O)OC(C)(C)C)CC2)cc1,5,-2,.,.,.,.
CCCCNC(=O)c1cc2c(=O)n3cccc(C)c3nc2s1,-2,6,.,.,.,.
Cc1cccc(NC(=S)/N=C(\N)Nc2nc(C)c3ccc(C)cc3n2)c1,1,25,-50,-10,-4,.
Cc1cc(C)cc(OCC(=O)OC/C(O)=C(\C#N)c2nc3ccccc3[nH]2)c1,-3,-9,-14,2,2,.
CN(C)c1ccc(-c2nnc(-c3ccccc3F)o2)cc1,1,14,.,.,.,.
Oc1c(C=Nc2ccccc2)sc2ccccc12,16*,-18,-24,.,.,7.6*
O=c1c2ccccc2[nH]c2ccccc12,19*,-2,i,83*,120*,49*
CCCOC(=O)CSC1=C(C#N)C(c2ccccc2OCC)C(C#N)C(=O)N1 (stereo unspecified),21*,-7,-2,4,2,>50
CCOC(=O)C(=O)Nc1cc(C(=O)OC)cc(C(=O)OC)c1,16*,-5,6,3,-1,>50
Cc1ccc(S(N)(=O)=O)cc1NC(=O)c1ccc2c3c(cccc13)CC2,2,-4,.,.,.,.
CC(O)(c1ccc(F)c(F)c1)c1nc(-c2ccc(F)c(Cl)c2)cs1 (stereo unspecified),.,39,.,.,.,.
CCN(Cc1ccccc1)C(=O)CN1C(=O)NC(CC)(c2ccc(F)cc2)C1=O (stereo unspecified),23*,2,.,.,.,>50
COc1cc(CN2CCN(Cc3c[nH]c4ccccc34)CC2CCO)cc(OC)c1 (stereo unspecified),21*,-5,.,.,.,>50
Cc1ccccc1/C=N/Nc1ccnc2cc(Cl)ccc12,23*,-2,-24,-34,-23,>50
